Experimental data reported in paper PMC5024769 (Drug Design, Development and Therapy, 2016).
“Also recorded” adds a separate entry of the source. Values belong to the compound of their own block, whether it stands above or below them.

What was measured:
[1] = In vitro stability in rat plasma; type: in vitro ADME; settings: 60 minutes incubation with rat plasma
How it was run: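 Rat plasma was separated by centrifugation and diluted with pH 7.4 phosphate buffer to 80% final. Test compound (20 µM final) was incubated at 37°C for 60 min with agitation, then quenched with MeOH plus CH3CN. Analysis was by HPLC-UV at 254 nm, with acetonitrile–water gradient, mobile phase pH 7.0 (NH4OH) and methyl biphenyl-4-carboxylate internal standard (20 µM). Three independent experiments in duplicate.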

[2] = test system: diabetic rats (Rattus norvegicus); experiment: Blood glucose after a single dose in diabetes model induced by STZ; type: in vivo; settings: for Blood glucose after single dose / Hypoglycemic activity (in words) / Blood glucose before single dose: STZ diabetic rats; for Blood glucose after single dose / Hypoglycemic activity (in words): 20 mg·kg−1 ip, single dose; for Blood glucose before single dose: value before treatment (time control)
How it was run: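 Diabetes was induced in rats by single iv STZ (60 mg·kg−1 in citrate buffer, pH 4.5). After 4 weeks, male Wistar rats (180–220 g) with glycemia >300 mg/dL were used. Groups were non-diabetic, diabetic plus DMSO vehicle, and diabetic plus test compound (single 20 mg·kg−1 ip dose). Plasma glucose was read by glucometer at 0, 30, 60, 120 and 180 min. n=7/group; mean ± SEM; Student's t-test versus time control.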

[3] = test system: diabetic rats (Rattus norvegicus); experiment: Mechanical allodynia; type: in vivo; settings: STZ diabetic rats
How it was run: (§1)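 Male Wistar rats (180–220 g) were made diabetic by single iv STZ 60 mg·kg−1 (glycemia >300 mg/dL). Thermal hyperalgesia was scored as paw withdrawal latency to radiant heat on the hind paw (plantar meter). Mechanical allodynia was scored as paw withdrawal threshold to pressure (digital analgesiometer). Readings were taken before and 4 weeks after induction, then 3 and 7 days into daily test compound 50 mg·kg−1 ip (DMSO vehicle). n=5/group; mean ± SEM; two-way ANOVA.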

[4] = test system: diabetic rats (Rattus norvegicus); experiment: Thermal hyperalgesia; type: in vivo; settings: STZ diabetic rats
How it was run: as §1

[5] = test system: diabetic rats (Rattus norvegicus); experiment: Blood glucose during 7 days' treatment of STZ diabetic rats; type: in vivo; settings: 50 mg/kg once a day for 7 days
How it was run: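 Male Wistar rats (180–220 g) were made diabetic by single iv STZ (60 mg·kg−1, citrate buffer pH 4.5); after 4 weeks, those with glycemia >300 mg/dL were used. They received test compound 50 mg·kg−1 ip once daily for 7 days, with DMSO as vehicle. Plasma glucose was measured before treatment and on days 3 and 7.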

[6] = In vitro chemical stability in buffer at pH 2.0 and pH 7.4; type: physicochemical; settings: pH 2.0, 20 µM, 37°C
How it was run: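 DMSO stocks (5–10 mM) were diluted into pH 2 buffer (0.2 M KCl/0.2 M HCl) or pH 7.4 dibasic phosphate buffer, giving 20 µM test compound. Samples were held in a 37°C water bath with vigorous stirring for 0, 30, 60 and 120 min. Acid samples were then neutralised with pH 8.4 phosphate buffer. % remaining = peak area at each time / area at 0 min × 100. At least two experiments in triplicate.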

[7] = test system: diabetic neuropathic pain model induced by STZ in rats; settings: cited from earlier work
PPARγ [8] = biological target: T1, PPARγ (Homo sapiens, UniProt P37231); settings: cited from earlier work
T1 sequence (P37231 1-505): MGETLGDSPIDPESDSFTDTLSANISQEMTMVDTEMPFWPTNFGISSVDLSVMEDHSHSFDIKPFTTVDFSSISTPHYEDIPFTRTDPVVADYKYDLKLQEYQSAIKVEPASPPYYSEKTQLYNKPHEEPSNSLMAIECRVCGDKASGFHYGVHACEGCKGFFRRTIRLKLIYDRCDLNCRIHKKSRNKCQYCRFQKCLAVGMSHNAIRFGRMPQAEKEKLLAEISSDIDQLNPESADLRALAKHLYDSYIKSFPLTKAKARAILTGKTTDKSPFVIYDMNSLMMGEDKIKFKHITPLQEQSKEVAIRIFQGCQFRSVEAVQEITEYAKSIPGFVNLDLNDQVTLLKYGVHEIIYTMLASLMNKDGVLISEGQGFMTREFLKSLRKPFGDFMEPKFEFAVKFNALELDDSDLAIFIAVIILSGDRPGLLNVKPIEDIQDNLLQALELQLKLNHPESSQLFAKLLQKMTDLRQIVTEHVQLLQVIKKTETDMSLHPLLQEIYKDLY

PPARγ [9] = biological target: T1, PPARγ; experiment: PPARγ binding assay performed by CEREP; settings: single concentration 30 µM, rosiglitazone as positive control

SMILES: COC(=O)c1cccc(/C=N/N(C)S(=O)(=O)c2ccc(OC)c(OC)c2)c1 [Compound 5, (E)-methyl 3-((2-(3,4-dimethoxyphenylsulfonyl)-2-methylhydrazono)methyl)benzoate]
Plasma stability (in words) [1]: very stable | Solubility in DMSO ([2]; dosing vehicle DMSO): partially insoluble in DMSO

SMILES: COc1ccc(S(=O)(=O)N(C)/N=C/c2ccc(C#N)cc2)cc1OC [Compound 9, (E)-N′-(4-cyanobenzylidene)-3,4-dimethoxy-N-methylbenzene-sulfonohydrazide]
Plasma stability (in words) [1]: very stable; also recorded: high chemical and plasma stability | Glucose levels after 7 days ([7]; 50 mg/kg for 7 days, vehicle 410.0±58.0 mg/dL): 242.4 ± 55.3 mg/dL | Antinociceptive activity ([7]; diabetic neuropathic pain model induced by STZ in rats): antinociceptive agent | Hypoglycemic activity (in words) [2]: did not reduce hyperglycemia | PPARγ activity as described earlier (PPARγ [8]): partial agonist of PPARγ

SMILES: COc1ccc(S(=O)(=O)N/N=C/c2ccc(C(=O)O)cc2)cc1OC [Compound 10, (E)-4-((2-(3,4-dimethoxyphenylsulfonyl) hydrazono)methyl)benzoic acid]
Inhibition of control specific binding to PPARγ (PPARγ [9]): unable to bind to PPARγ

The next lines start with results.

Plasma stability (in words) [1]: very stable
SMILES: COc1ccc(S(=O)(=O)N/N=C/c2cccc(C(=O)O)c2)cc1OC [Compound 4, (E)-3-((2-(3,4-dimethoxyphenylsulfonyl) hydrazono)methyl)benzoic acid]

Plasma stability (in words) [1]: unstable
SMILES: COC(=O)c1ccc(/C=N/N(C)S(=O)(=O)c2ccc(OC)c(OC)c2)cc1 [Compound 6, (E)-methyl 4-((2-(3,4-dimethoxyphenylsulfonyl)-2-methylhydrazono)methyl)benzoate]
Blood glucose after single dose [2]: 255.3 ± 42.2 mg/dL | Hypoglycemic activity (in words) [2]: showed hypoglycemic activity | Blood glucose before single dose [2]: 397.1 ± 38.2 mg/dL

Plasma stability (in words) [1]: unstable
SMILES: COC(=O)c1ccc(/C=N/NS(=O)(=O)c2ccc(OC)c(OC)c2)cc1 [Compound 7, (E)-methyl 4-((2-(3,4-dimethoxyphenylsulfonyl)hydrazono)methyl)benzoate]
Blood glucose after single dose [2]: 182.2 ± 22.7 mg/dL | Hypoglycemic activity (in words) [2]: showed hypoglycemic activity | Blood glucose before single dose [2]: 384.0 ± 41.9 mg/dL | Paw withdrawal threshold (PWT), after treatment ([3]; 50 mg·kg−1 ip, long-term administration): 36.7 ± 0.9 g | Paw withdrawal threshold (PWT), before treatment ([3]; four weeks after induction): 24.0 ± 1.4 g | Paw withdrawal latency (PWL), after 3 days of treatment ([4]; 50 mg·kg−1 ip): 12.2 ± 0.9 s | Paw withdrawal latency (PWL), after 7 days of treatment ([4]; 50 mg·kg−1 ip): 13.3 ± 0.2 s | Paw withdrawal latency (PWL), before treatment ([4]; four weeks after induction): 8.5 ± 0.2 s | Effect on diabetic neuropathic pain (in words) ([4]; long-term administration, 50 mg·kg−1 ip): reduced diabetic neuropathic pain | Hypoglycemic activity (in words) [5]: promoted hypoglycemic activity only after 7 days of treatment

Plasma stability (in words) [1]: unstable | Chemical stability [6]: unstable
SMILES: COc1ccc(S(=O)(=O)N/N=C/c2ccc(C#N)cc2)cc1OC [Compound 8, (E)-N′-(4-cyanobenzylidene)-3,4-dimethoxybenzenesulfonohydrazide]
